TNAP act hiacc = TNAP activators at high phosphate acceptor level, primary screen, biochemical, luminescence, uHTS | Alkaline phosphatase, tissue-nonspecific isozyme (Homo sapiens), P05186 | purified TNAP, CDP-star luminescence, 1 M DEA, 30 min; active compounds read high; 0 = EDTA background, 1 = DMSO-only activity | activation factor at 20 µM | 200,000 tested, under 10 active;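 active = activation factor at least 2 at 20 µM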
Target sequence (P05186 whole entry, looked up): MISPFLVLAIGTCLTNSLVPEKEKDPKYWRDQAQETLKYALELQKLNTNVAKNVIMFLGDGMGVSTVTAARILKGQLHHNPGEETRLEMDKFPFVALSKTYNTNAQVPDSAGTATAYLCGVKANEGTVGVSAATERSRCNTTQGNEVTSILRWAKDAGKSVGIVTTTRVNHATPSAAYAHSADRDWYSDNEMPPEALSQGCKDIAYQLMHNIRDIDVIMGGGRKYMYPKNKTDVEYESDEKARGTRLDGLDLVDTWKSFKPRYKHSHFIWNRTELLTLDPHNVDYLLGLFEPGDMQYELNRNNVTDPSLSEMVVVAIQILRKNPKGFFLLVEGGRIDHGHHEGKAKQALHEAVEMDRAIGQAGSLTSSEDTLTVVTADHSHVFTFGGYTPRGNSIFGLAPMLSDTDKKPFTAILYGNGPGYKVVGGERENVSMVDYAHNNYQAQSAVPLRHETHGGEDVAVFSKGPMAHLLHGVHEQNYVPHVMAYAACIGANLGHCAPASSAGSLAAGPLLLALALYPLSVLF
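Assay system: human TNAP; Input: enzyme diluted 1/800 final; Reagent: CDP-star luminogenic substrate at 100 µM final; Timing: 30 min, room temperature; Signal: luminescence; Evaluation: TNAP activation factor scaled between EDTA and DMSO control wells.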
TNAP inh no acc = human TNAP enzyme inhibitors, primary screen, biochemical, luminescent, no phosphate acceptor, uHTS; Alkaline phosphatase, tissue-nonspecific isozyme (Homo sapiens), P05186; purified TNAP, CDP-star luminescence, 30 min; inhibition, % at 20 µM; actives 0.26% (n = 200,000); AID 1012, 2008;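 active = tissue-nonspecific alkaline phosphatase inhibition above about 50% at 20 µM in the single-dose screen, limit read from the data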;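 note: 0% = DMSO negative control and 100% = EDTA positive control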
PKD1 kinase inh = inhibitors of human PKD1 kinase, biochemical, fluorescence polarization. PKD1 kinase fluorescence polarization assay. Serine/threonine-protein kinase D1 (Homo sapiens), Q15139. actives 0.056% (n = 200,000). inhibition, % (no concentration beside the values); in the data active = inhibition above about 50%
TNAP inh hi DEA = human TNAP enzyme inhibitors, primary screen, biochemical, luminescent, high phosphate acceptor level, uHTS; actives 0.03% (n = 200,000); inhibition, % at 20 µM; purified TNAP, CDP-star luminescence, 1 M DEA; AID 1135, 2008;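 active = over 50% inhibition of tissue-nonspecific alkaline phosphatase at 20 µM in the single-dose screen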;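 note: plate controls were DMSO wells for no effect and EDTA-quenched wells as full inhibition for full effect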
* = called active by the depositor; · = not tested or not shown. Shown are actives, neighbours in structure and some others; about 0.35% of the full set was active somewhere.

SMILES	TNAP act hiacc	TNAP inh no acc	PKD1 kinase inh	TNAP inh hi DEA
O=C(O)/C=C/C(=O)NNC(=O)c1cc(-c2ccccc2)n[nH]1	1	49	3	2
COC(=O)c1cc(-c2ccc(OC)cc2)n[nH]1	1	94*	0	-5
Cc1ccc(NS(=O)(=O)c2cc([N+](=O)[O-])ccc2NNC(=S)Nc2cc(C)ccc2C)c(C)c1	0.6	22	4	41
CN(C)S(=O)(=O)c1ccc(/C(O)=C2/C(=O)C(=O)N(Cc3cccnc3)C2c2ccco2)cc1 (stereo unspecified)	1	-4	9	0
CCOc1cc(/C=C/c2nc3ccccc3s2)ccc1OCC(=O)N1CCOCC1	1	-5	-3	3
C=CCSc1n[nH]c(-c2ccc(OCCC)cc2)n1	1	50*	-9	-1
COc1cc(/C=C2\SC(=S)N(Nc3ccccc3)C2=O)ccc1O	0.4	44	1	55*
Nc1ccc(Cc2ccc(N)c(O)c2)cc1O	0.8	57*	-3	21
NS(=O)(=O)c1cccc(NC(=S)NC(=O)c2cccc([N+](=O)[O-])c2)c1	0.9	70*	5	7
CCOc1ccc(C(=O)N/N=C/c2ccc(SC)cc2)cc1	1	-11	-9	-4
CCNC(=O)Cn1c(=O)c2c(ncn2Cc2ccccc2)n(Cc2ccccc2)c1=O	1.1	-12	0	-5
O=C(CNS(=O)(=O)c1ccccc1)N/N=C/c1ccc(O)cc1	1	-4	-1	-1
CCOc1cc(/C=C2\CCC/C(=C\c3cc(Cl)c(O)c(OCC)c3)C2=O)cc(Cl)c1O	0.5	49	-4	53*
CNc1sc(C(=O)c2ccccc2F)c(N)c1-c1nc2ccccc2s1	0.9	0	6	8
Oc1cc2c(cc1O)C1c3ccc(O)c(O)c3OCC1(O)C2 (stereo unspecified)	0.7	87*	-1	34
O=C(NNC1=Nc2cccc3cccc1c23)c1ccc(Br)cc1	0.8	-52	50*	24
COc1ccc(N2CCN(c3oc(COc4ccc(Cl)cc4)nc3C#N)CC2)cc1	1	-6	-9	-1
CC(=O)c1ccc(O)c(CO)c1	1	-13	-2	-4
COC(=O)c1c(NC(=O)C2C3CCC(C3)C2C(=O)O)sc2c1CCCCC2 (stereo unspecified)	1.1	-9	79*	-6
Cc1csc(SCC(=O)c2cc(C)n(Cc3cccs3)c2C)n1	1	-6	5	-3
CC(NC(=O)c1cncc(Br)c1)c1ccc(S(N)(=O)=O)cc1 (stereo unspecified)	1	-10	-2	-4
COC(=O)c1cc(-c2cccs2)[nH]n1	1	96*	4	0
CC(C)CC1=NC(C(F)(F)F)(C(F)(F)F)c2c(n(CC(C)C)c(=O)[nH]c2=O)N1	1	-16	8	1
NS(=O)(=O)c1cccc(NC(=O)CSc2nc3ccc(Cl)cc3[nH]2)c1	0.9	67*	-6	9
COc1ccc(-c2nnc(SC(C)C(=O)Nc3cccc(Cl)c3)o2)cc1 (stereo unspecified)	1	-12	-24	-3
SMILES	TNAP act hiacc	TNAP inh no acc	PKD1 kinase inh	TNAP inh hi DEA
O=C(N/N=C/c1ccco1)c1cc(-c2ccc(Cl)s2)[nH]n1	0.8	54*	-3	15
COc1ccc(-c2[nH]ncc2CN2CCCN(c3ccccc3)CC2)c(F)c1	1	28	-4	-2
Cc1c(C(=O)O)oc2c1C(=O)CC(C)(C)C2	1	-1	-8	2
O=C(COc1cccc2c1CCN(Cc1ccc(Cl)cc1)C2=O)N1CCOCC1	1.1	-14	-6	-5
COc1cc(/C=C2\SC(c3ccccc3)=NC2=O)cc(Cl)c1O	0.8	52*	1	25
CCCc1n[nH]c2c1C(=O)C(C(=O)OC)C(C)(C)C2 (stereo unspecified)	1	61*	3	3
C/C(=N\NC(=O)c1ccccc1O)C1C(=O)c2ccccc2C1=O	0.9	60*	2	12
O=c1cc(-c2cccc3ccccc23)[nH][nH]1	0.5	69*	-7	48
CCOc1ccc(/C=N/NC(=O)c2cc(-c3cccn3C)n[nH]2)cc1	0.9	79*	8	7
COc1ccccc1NC(=O)NCc1ccco1	1	-5	-3	-1
CC(C)(C)OC(=O)NCCCC[C@H](NC(=O)c1nc[nH]c1C(=O)N1CCN(C(=O)OC(C)(C)C)CC1)C(=O)OC(C)(C)C	1	0	-4	1
O=C(C1CCN(Cc2ccc(Cl)cc2)CC1)N1CCN(C(c2ccccc2)c2ccccc2)CC1	1	-29	0	-2
COc1ccccc1-c1nc(SCc2ccccn2)n[nH]1	1	84*	·	-1
Cc1cc(C)c2c(N=NN(C)C)[nH]nc2n1	1	52*	-16	-2
CCOC(=O)N1CCC(NC(=O)C2CCCN(C(=O)c3cc4sccc4n3C)C2)CC1 (stereo unspecified)	1	-23	-5	1
Cc1ccc(NCc2ccco2)cc1C	1.1	-12	-8	-8
Cc1nnc(NC(=O)c2ccncc2)s1	1	-10	-6	-5
COc1ccc(-c2nc(N=Nc3ccc(O)cc3)n[nH]2)cc1	0.7	74*	-5	29
O=C(N/N=C\c1cccc([N+](=O)[O-])c1O)C1COc2ccccc2O1 (stereo unspecified)	0.9	53*	-1	10
COc1ccc(OC)c(S(=O)(=O)Nc2ccc(O)c(Sc3ncn[nH]3)c2)c1	1	74*	-5	1
COc1ccccc1-c1nnc(SCc2ccccn2)n1C	1.1	-10	-1	-9
COc1ccc(-c2[nH]ncc2CN2CCC(OCc3cccnc3)CC2)c(F)c1	1.1	74*	6	-7
CC12COC3(C(=O)Nc4cccnc4)CC1CCC32C (stereo unspecified)	1	-10	-2	-5
C/C(=N/NC(=O)c1cc2ccccc2cc1O)C1C(=O)c2ccccc2C1=O	0.9	-162	4	11
CCOc1ccc(-c2cc(N3C(=O)Nc4ccccc4N3O)n[nH]2)cc1	1.1	52*	8	-5
SMILES	TNAP act hiacc	TNAP inh no acc	PKD1 kinase inh	TNAP inh hi DEA
COc1ccc(O)c(/C=N/n2c(-c3ccco3)csc2=Nc2cccnc2)c1	1	-14	-24	-1
O=C(N/N=C/c1ccco1)c1cc(-c2cccs2)[nH]n1	0.8	87*	6	15
Cc1ccc(C)c(-c2cc(C(=O)NN3CCOCC3)c3ccccc3n2)c1	1	-4	-4	1
CCOc1ccc(-c2cc(C(=O)OC)[nH]n2)cc1	1.1	85*	-6	-6
CNC[C@H](O)c1ccc(O)c(O)c1	0.9	78*	-1	9
O=C(O)C1CC=CCC1C(=O)NCCc1csc(-c2ccccc2)n1 (stereo unspecified)	1	-2	-6	-3

Assay outcomes as filed in PubChem BioAssay.
